In ChEMBL document CHEMBL3244358, “Conformational analogues of antihypertensive agents related to guanethidine” (J Med Chem, 1977):
Active and inactive are the calls of the source. The rule behind the calls is not given here.

Experiments:
Cavia porcellus [1] = species on record: Cavia porcellus; assay: Equipotent molar ratio, ratio of compound ID50 to guanethidine ID50 for adrenergic receptor in guinea pig vas deferens assessed as inhibition of electrically-induced release of norepinephrine
Cavia porcellus [2] = species on record: Cavia porcellus; assay: Antagonist activity at adrenergic receptor in guinea pig vas deferens assessed as inhibition of electrically-induced release of norepinephrine measured every 10 mins; format: tissue-based
How it was run: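 Isolated guinea pig vas deferens in Krebs solution, stimulated transmurally for 15 s every 4 min at 25-35 shocks/s, 0.1 ms pulses, supramaximal 110-120 V. Salts were dissolved in distilled water, with a fresh preparation for each drug. Responses were read at 10-min intervals. ID50, the bath concentration giving 50% inhibition, came from dose-response curves of at least three concentrations, as free base.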

Cavia porcellus [3] = species on record: Cavia porcellus; assay: Antagonist activity at adrenergic receptor in guinea pig vas deferens assessed as inhibition of electrically-induced release of norepinephrine at 1 x 10^-4 M measured every 10 mins; format: tissue-based

| EPMR (Cavia porcellus [1]) | ID50 (Cavia porcellus [2]) | inhibition (Cavia porcellus [3]) | Structure (SMILES) |
| --- | --- | --- | --- |
| 3.65 | 7.3 µM | – | N=C(N)NC[C@@H]1C[C@H]1c1ccccc1 |
| 2.5 | 5 µM | – | N=C(N)NCCc1ccc2ccccc2c1 |
| 0.095 | 1.9 ×10⁻⁷ M | – | N=C(N)NCc1cccc2ccccc12 |
| – | 2 µM | – | N=C(N)NCCN1CCCCCCC1 |
| 6 | 1.2 ×10⁻⁵ M | – | N=C(N)NCCc1cccc2ccccc12 |
| 10 | 2 ×10⁻⁵ M | – | N=C(N)NC1CCc2ccc([N+](=O)[O-])cc21 (stereo unspecified) |
| 0.049 | 9.8 ×10⁻⁸ M | – | N=C(N)NC/C=C\C1CCCCC1 |
| 1.25 | 2.5 µM | – | N=C(N)NCC1Cc2ccccc21 (stereo unspecified) |
| 2.9 | 5.8 µM | – | N=C(N)NC1CCc2ccccc21 (stereo unspecified) |
| – | – | inactive | N=C(N)N[C@H]1C[C@H]1c1ccccc1 (relative stereo) |
| 0.39 | 7.7 ×10⁻⁷ M | – | N=C(N)NC/C=C/C1CCCCC1 |
| – | – | inactive | N=C(N)NC1Cc2ccccc2C1 |
| – | – | inactive | COc1ccc2c(c1)CCC2NC(=N)N (stereo unspecified) |
| 2.52 | 5.05 µM | – | N=C(N)N[C@@H]1C[C@H]1c1ccccc1 |
| 4.55 | 9.1 µM | – | N=C(N)NC[C@H]1C[C@H]1c1ccccc1 (relative stereo) |
